Laboratory results as given in ChEMBL document CHEMBL3351508, “Second-generation antibacterial benzimidazole ureas: discovery of a preclinical candidate with reduced metabolic liability” (J Med Chem, 2014).
≈ marks a conversion by molar mass, not a printed value.

Experiments:
Streptococcus pneumoniae = experiment: Antibacterial activity against Streptococcus pneumoniae ATCC 10015 by CLSI method; type: functional
How it was run: (§1)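 Broth microdilution MIC in liquid medium following CLSI methods, with ATCC strains. Each run was accepted only if comparator antibiotics fell within their recommended quality-control ranges for the appropriate ATCC strain.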

Rattus norvegicus [1] = species: Rattus norvegicus; experiment: Drug metabolism in rat assessed as reactive metabolites as rat liver protein binding per mg of protein at 100 uCi for 13 days measured on day 14; type: ADME, organism-based; conditions: in vivo, 312 h
How it was run: (§2)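 Male rats were dosed with unlabeled compound at 90 mg/kg for 6 or 13 days, then given 100 μCi ¹⁴C-labeled compound on day 7 or 14 and killed 4 h later. Liver S9 (9000g) was washed with acetonitrile until free of unbound label and the pellet dissolved in 1 N NaOH at 60 °C. Radioactivity was counted by scintillation, normalized to Bradford protein, and expressed as pmol/mg.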

Enterococcus faecalis = experiment: Antibacterial activity against Enterococcus faecalis ATCC 29212 by CLSI method; type: functional; how it was run: as §1
Rattus norvegicus [2] = species: Rattus norvegicus; experiment: Drug metabolism in rat assessed as reactive metabolites as rat liver protein binding per mg of protein at 100 uCi for 6 days measured on day 7; type: ADME, organism-based; conditions: in vivo, 144 h; how it was run: as §2
[3] = test system: Staphylococcus epidermidis; experiment: Antibacterial activity against Staphylococcus epidermidis ATCC 12228 by CLSI method; type: functional; how it was run: as §1
Staphylococcus aureus [4] = experiment: Antibacterial activity against Staphylococcus aureus ATCC 29213 by CLSI method; type: functional; how it was run: as §1
Enterococcus faecium = experiment: Antibacterial activity against Enterococcus faecium ATCC 49624 by CLSI method; type: functional; how it was run: as §1
[5] = Inhibition of Staphylococcus aureus DNA topoisomerase-4 C2E2 using pBR322 plasmid DNA as substrate by coupled enzyme reaction assay
Moraxella catarrhalis = experiment: Antibacterial activity against Moraxella catarrhalis ATCC 25238 by CLSI method; type: functional; how it was run: as §1
Haemophilus influenzae = experiment: Antibacterial activity against Haemophilus influenzae ATCC 49247 by CLSI method; type: functional; how it was run: as §1
Staphylococcus aureus [6] = experiment: Antibacterial activity against Staphylococcus aureus ATCC 29213 by CLSI method in presence of human 50% serum; type: functional; how it was run: as §1
Cytochrome P450 2C8 = target: T1, Cytochrome P450 2C8 (Homo sapiens, UniProt P10632); experiment: Drug metabolism in recombinant CYP2C8 (unknown origin) at 1 uM after 30 mins; type: ADME; conditions: recombinant enzyme, 0.5 h
T1 sequence (P10632 whole entry): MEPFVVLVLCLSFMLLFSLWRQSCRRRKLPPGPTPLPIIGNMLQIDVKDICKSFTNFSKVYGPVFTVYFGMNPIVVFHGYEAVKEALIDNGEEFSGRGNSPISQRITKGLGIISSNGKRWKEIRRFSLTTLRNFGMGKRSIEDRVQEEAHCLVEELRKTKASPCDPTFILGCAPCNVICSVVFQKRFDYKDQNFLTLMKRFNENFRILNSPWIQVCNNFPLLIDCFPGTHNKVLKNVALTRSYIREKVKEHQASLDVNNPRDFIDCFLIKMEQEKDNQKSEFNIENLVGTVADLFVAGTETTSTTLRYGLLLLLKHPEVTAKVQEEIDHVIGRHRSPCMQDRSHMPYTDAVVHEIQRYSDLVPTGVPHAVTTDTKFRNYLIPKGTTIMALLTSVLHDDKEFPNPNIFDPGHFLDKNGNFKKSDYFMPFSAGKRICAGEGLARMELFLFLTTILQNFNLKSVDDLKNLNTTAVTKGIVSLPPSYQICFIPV
How it was run: (§3)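 Parent at 1 and 10 μM was incubated with individual recombinant CYP supersomes, with and without NADPH, for 0, 15 and 30 min. Formation of the imine metabolite was quantified by LC-MS/MS.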

Cytochrome P450 2B6 = target: T2, Cytochrome P450 2B6 (Homo sapiens, UniProt P20813); experiment: Drug metabolism in recombinant CYP2B6 (unknown origin) at 1 uM after 30 mins; type: ADME; conditions: recombinant enzyme, 0.5 h; how it was run: as §3
T2 sequence (P20813 whole entry): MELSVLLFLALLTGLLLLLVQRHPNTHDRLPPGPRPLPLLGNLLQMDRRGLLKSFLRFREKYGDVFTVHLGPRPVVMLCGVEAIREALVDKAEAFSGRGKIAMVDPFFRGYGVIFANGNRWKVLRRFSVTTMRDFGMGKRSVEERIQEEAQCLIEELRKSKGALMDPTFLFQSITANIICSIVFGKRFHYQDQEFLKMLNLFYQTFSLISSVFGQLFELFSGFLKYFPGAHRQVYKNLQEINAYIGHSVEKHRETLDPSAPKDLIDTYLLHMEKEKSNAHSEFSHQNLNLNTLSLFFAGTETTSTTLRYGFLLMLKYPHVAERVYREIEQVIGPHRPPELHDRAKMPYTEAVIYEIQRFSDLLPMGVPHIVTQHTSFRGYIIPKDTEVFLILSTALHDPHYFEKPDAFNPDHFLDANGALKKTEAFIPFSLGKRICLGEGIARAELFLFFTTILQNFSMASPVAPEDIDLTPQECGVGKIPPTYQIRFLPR

Plasma = experiment: Drug metabolism in rat assessed as metabolites in plasma at 30 mg/kg, po; type: ADME, organism-based; set-up: dose 30 mg/kg, route oral; conditions: in vivo
DNA gyrase = DNA gyrase (Escherichia coli, UniProt P0AES4+P0AES6); experiment: Inhibition of […] Escherichia coli DNA gyrase A2B2 using pBR322 plasmid DNA as substrate by coupled enzyme reaction assay; type: protein-complex assay
Cytochrome P450 2C9 = Cytochrome P450 2C9 (Homo sapiens, UniProt P11712); experiment: Drug metabolism in recombinant CYP2C9 (unknown origin) at 1 uM after 30 mins; type: ADME; conditions: recombinant enzyme, 0.5 h; how it was run: as §3
Sequence of Cytochrome P450 2C9 (P11712 whole entry): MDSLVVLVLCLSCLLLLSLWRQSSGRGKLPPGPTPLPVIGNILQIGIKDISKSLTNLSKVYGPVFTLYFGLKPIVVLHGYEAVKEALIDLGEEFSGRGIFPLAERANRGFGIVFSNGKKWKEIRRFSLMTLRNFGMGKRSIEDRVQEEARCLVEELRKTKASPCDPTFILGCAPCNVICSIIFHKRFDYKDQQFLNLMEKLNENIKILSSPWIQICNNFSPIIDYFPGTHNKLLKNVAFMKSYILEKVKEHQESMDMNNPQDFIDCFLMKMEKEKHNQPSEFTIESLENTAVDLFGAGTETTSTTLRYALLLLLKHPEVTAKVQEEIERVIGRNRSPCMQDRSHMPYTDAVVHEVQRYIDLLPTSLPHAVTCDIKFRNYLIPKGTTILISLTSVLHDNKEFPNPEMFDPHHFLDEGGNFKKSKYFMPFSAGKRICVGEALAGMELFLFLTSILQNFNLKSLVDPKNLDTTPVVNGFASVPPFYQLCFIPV

Staphylococcus aureus [7] = experiment: Antibacterial activity against methicillin-susceptible Staphylococcus aureus ATCC 29213 infected in mouse thigh assessed reduction in colony forming unit at 25 mg/kg, po bid after 72 hrs; type: functional
[8] = Drug metabolism in rat assessed as metabolites in urine at 30 mg/kg, po; type: ADME, organism-based; set-up: dose 30 mg/kg, route oral; conditions: in vivo
Cytochrome P450 2C19 = Cytochrome P450 2C19 (Homo sapiens, UniProt P33261); experiment: Drug metabolism in recombinant CYP2C19 (unknown origin) at 1 uM after 30 mins; type: ADME; conditions: recombinant enzyme, 0.5 h; how it was run: as §3
Sequence of Cytochrome P450 2C19 (P33261 whole entry): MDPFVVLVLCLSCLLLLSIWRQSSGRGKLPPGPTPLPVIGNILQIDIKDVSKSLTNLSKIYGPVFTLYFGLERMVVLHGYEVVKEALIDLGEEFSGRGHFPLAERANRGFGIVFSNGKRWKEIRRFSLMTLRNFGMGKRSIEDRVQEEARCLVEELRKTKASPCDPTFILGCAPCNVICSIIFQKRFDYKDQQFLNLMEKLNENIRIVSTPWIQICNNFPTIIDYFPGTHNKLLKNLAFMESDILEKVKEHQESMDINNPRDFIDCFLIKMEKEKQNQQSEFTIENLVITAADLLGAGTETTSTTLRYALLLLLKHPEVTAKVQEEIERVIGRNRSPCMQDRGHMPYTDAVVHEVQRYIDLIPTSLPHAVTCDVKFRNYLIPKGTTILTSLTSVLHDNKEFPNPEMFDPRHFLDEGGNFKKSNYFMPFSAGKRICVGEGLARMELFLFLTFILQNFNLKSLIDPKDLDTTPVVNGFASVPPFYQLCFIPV

[9] = Drug metabolism in rat assessed as metabolites in bile at 30 mg/kg, po; type: ADME, organism-based; set-up: dose 30 mg/kg, route oral; conditions: in vivo
[10] = Drug metabolism in rat assessed as metabolites in feces at 30 mg/kg, po; type: ADME, organism-based; set-up: dose 30 mg/kg, route oral; conditions: in vivo

CCNC(=O)Nc1nc2cc(-c3cnc(C(C)(C)O)nc3)c(F)c([C@H]3CCCO3)c2[nH]1 showed an MIC (Streptococcus pneumoniae) of no more than 0.008 µg/mL, a Drug metabolism (Rattus norvegicus [1]) of less than 5 pmol and an MIC (Enterococcus faecalis) of 0.032 µg/mL (≈ 0.0747 µM). It also gave a Drug metabolism (Rattus norvegicus [2]) of less than 5 pmol, an MIC [3] of no more than 0.008 µg/mL and an MIC (Staphylococcus aureus [4]) of 0.032 µg/mL (≈ 0.0747 µM). For the same compound, the MIC (Enterococcus faecium) was 0.125 µg/mL (≈ 0.292 µM), the Ki [5] was 9 nM and the MIC (Moraxella catarrhalis) was no more than 0.016 µg/mL. The MIC (Haemophilus influenzae) was 0.5 µg/mL (≈ 1.17 µM) and the MIC (Staphylococcus aureus [6]) was 0.25 µg/mL.
In the case of CCNC(=O)Nc1nc2cc(-c3cncc(F)c3)cc(-c3ncccn3)c2[nH]1, the Drug metabolism (Cytochrome P450 2C8) is reported as “metabolite_notdetected”, the Drug metabolism (Cytochrome P450 2B6) is reported as “metabolite_notdetected” and the Drug metabolism (Plasma) is reported as “metabolite_notdetected”. For the same compound, the MIC (Streptococcus pneumoniae) was no more than 0.008 µg/mL, the Ki (DNA gyrase) was 5 nM and the Drug metabolism (Cytochrome P450 2C9) was “metabolite_notdetected”. The MIC (Enterococcus faecalis) was less than 0.008 µg/mL, the log10cfu (Staphylococcus aureus [7]) was greater than 4 and the MIC (Staphylococcus aureus [4]) was 0.016 µg/mL (≈ 0.0424 µM). The Drug metabolism [8] was “metabolite_notdetected”, the Drug metabolism (Cytochrome P450 2C19) was “metabolite_notdetected” and the Ki [5] was less than 6 nM. For the same compound, the Drug metabolism [9] was “metabolite_notdetected”, the MIC (Haemophilus influenzae) was 1 µg/mL (≈ 2.65 µM) and the Drug metabolism [10] was “metabolite_notdetected”. For the same compound, the MIC (Staphylococcus aureus [6]) was 0.25 µg/mL.
